Assay results of several laboratories.
Compare with care: the assays were run in different laboratories.
gag-pol integrase: Gag-Pol polyprotein, integrase (gag-pol, Human immunodeficiency virus 1, UniProt P12497)
MET: Hepatocyte growth factor receptor (MET, Homo sapiens, UniProt P08581)
IDE: Insulin-degrading enzyme (IDE, Homo sapiens, UniProt P14735)
JAK3: Tyrosine-protein kinase JAK3 (JAK3, Homo sapiens, UniProt P52333)
MMP1: Interstitial collagenase (MMP1, Homo sapiens, UniProt P03956)
P2RX7: P2X purinoceptor 7 (P2RX7, Homo sapiens, UniProt Q99572)

O=C(O)[C@H](Cc1ccc2ccccc2c1)NC(=O)C1(c2ccc3ccccc3c2)CCN(S(=O)(=O)c2ccccc2)CC1  IC50 (gag-pol integrase; enzyme activity, inhibitor, TR-FRET): 54700 nM
Cc1cc(Oc2ccc(NC(=O)c3sc(-c4ccccn4)nc3C)cc2F)c2nncn2n1  IC50 (MET; enzyme activity, inhibitor, mobility shift): 900 nM
Cc1noc([C@H](Cc2c[nH]cn2)NC(=O)CN(CCCc2ccccc2)CC(=O)O)n1  IC50 (IDE; enzyme activity, inhibitor, fluorescence): 500 nM
CC/C=C\C/C=C\C/C=C\C/C=C\C/C=C\CCCC(=O)O  IC50 (DNA polymerase beta (Rattus norvegicus, UniProt P06766); enzyme activity, inhibitor): 88500 nM
CNC(=O)c1cc2c(Oc3ccc(NC(=O)C4(C(=O)Nc5ccc(F)cc5)CC4)cc3)ccnc2cc1OC  IC50 (Hepatocyte growth factor receptor (MET, Homo sapiens, UniProt P08581, Y1230H); enzyme activity, inhibitor, radiometric): 5 nM
CN1CCN(c2ccc(Nc3ncc4cc(C#N)c(=O)n(C5CCCC5)c4n3)cc2)CC1  IC50 (Serine/threonine-protein kinase Nek9 (NEK9, Homo sapiens, UniProt Q8TD19); enzyme activity, inhibitor): 399 nM
NC(=O)[C@H](Cc1c[nH]cn1)NC(=O)CN(CC(=O)O)Cc1ccccc1  IC50 (IDE; enzyme activity, inhibitor, fluorescence): 1400 nM
O=C(Nc1ccn(Cc2ccc(O)cc2C(F)(F)F)n1)c1c(F)cccc1F  IC50 (Potassium voltage-gated channel subfamily A member 5 (KCNA5, Homo sapiens, UniProt P22460); ion current, inhibitor): > 10000 nM
NC(=O)c1ccc[n+]([C@@H]2O[C@H](COP(=O)([O-])OP(=O)(O)OC[C@H]3O[C@@H](n4cnc5c(N)ncnc54)[C@H](O)[C@@H]3O)[C@@H](O)[C@H]2O)c1  IC50 (Protein mono-ADP-ribosyltransferase PARP3 (PARP3, Homo sapiens, UniProt Q9Y6F1); enzyme activity, inhibitor): 5000 nM
COC(=O)[C@H](CCCNC(=N)N)NC(=O)CN(CC(=O)O)Cc1ccccc1  IC50 (IDE; enzyme activity, inhibitor, fluorescence): 36300 nM
CC(C)(C)n1nc(-c2cnc3cc(OC4CC4)ccc3c2)c(C(N)=O)c1N  IC50 (JAK3; cell-free assay): > 10000 nM
COc1ccc(S(=O)(=O)N2Cc3cc(O)c(O)cc3CC2C(=O)NO)cc1 (stereo not drawn)  IC50 (MMP1; enzyme activity, inhibitor): 10000 nM
CC(C)COC(=O)[C@H](Cc1cnc[nH]1)NC(=O)CN(CC(=O)O)Cc1ccccc1  IC50 (IDE; enzyme activity, inhibitor, fluorescence): 600 nM
CCOC(=O)CC1=C/C(=C\c2ccc(-c3ccccc3)cc2)c2ccc(F)cc21  IC50 (Prostaglandin G/H synthase 2 (Ptgs2, Mus musculus, UniProt Q05769); enzyme activity, inhibitor): ~10000 nM
NC(=O)NCCC[C@@H](NS(=O)(=O)c1ccc(OCc2cc(Br)cc(Br)c2)cc1)C(=O)NO  IC50 (MMP1; enzyme activity, inhibitor, fluorescence): > 500000 nM
CCOC(=O)c1cnc2[nH]ccc2c1N[C@@H]1CCCN(C(=O)CC#N)C1  IC50 (JAK3; enzyme activity, inhibitor): 3.6 nM
O=C(Nc1ccccc1OS(=O)(=O)c1cccs1)c1ccc2ncccc2c1  IC50 (P2RX7; calcium signal, antagonist): 2480 nM
CC(C)C[C@H](NC(=O)[C@H](Cc1ccccc1)NC(=O)[C@H](Cc1ccc(O)cc1)NC(=O)CNC(=O)[C@H](CCCNC(=N)N)NC(=O)[C@H](CO)NC(=O)[C@H](CCC(N)=O)NC(=O)[C@H](CO)NC(=O)[C@H](C)NC(=O)[C@H](Cc1ccccc1)NC(=O)[C@@H]1CCCN1C(=O)[C@H](CO)NC(=O)[C@H](CCC(N)=O)NC(=O)[C@H](Cc1ccccc1)NC(=O)[C@H](CCC(=O)O)NC(=O)[C@H](CCC(=O)O)NC(=O)[C@H](CC(=O)O)NC(=O)[C@@H](NC(=O)[C@H](CCCNC(=N)N)NC(=O)[C@@H](N)Cc1ccccc1)C(C)C)C(=O)N[C@@H](Cc1ccccc1)C(=O)N[C@@H](CCCNC(=N)N)C(=O)N1CCC[C@H]1C(=O)N[C@@H](CCCNC(=N)N)C(=O)N[C@@H](CC(N)=O)C(N)=O  IC50 (Neuromedin-U receptor 2 (NMUR2, Homo sapiens, UniProt Q9GZQ4); ligand displacement, radioligand; cell membranes): 0.22 nM
Cc1cnc(-c2ccc(-c3ccc(NC(=O)Nc4c(F)cc(F)cc4F)cc3F)c3c2C(=O)NC3)[nH]1  IC50 (MET; enzyme activity, inhibitor): 13.6 nM
CC(C)C[C@H]1CC(=O)N[C@@H](C)C(=O)N[C@@H](CCCCCC(=O)O)C(=O)N[C@@H](Cc2c[nH]c3ccccc23)C(=O)N1  IC50 (Histone deacetylase 3 (HDAC3, Homo sapiens, UniProt O15379); enzyme activity, inhibitor): 600 nM
COC(=O)[C@H](Cc1c[nH]cn1)NC(=O)CN(CCCCc1ccccc1)CC(=O)O  IC50 (IDE; enzyme activity, inhibitor, fluorescence): 600 nM
O=C(Nc1cc(-c2ccc(Cl)cc2)[nH]n1)c1cccnc1  IC50 (crk3 (Leishmania mexicana, UniProt O15851); enzyme activity, inhibitor, radiometric): 2400 nM
Sc1nnc(-c2cc(-c3ccccc3)nc3ccccc23)o1  IC50 (P2RX7; calcium signal, antagonist): 7270 nM
O=C(O)CN(CC(=O)N[C@H](CO)Cc1c[nH]cn1)Cc1ccccc1  IC50 (IDE; enzyme activity, inhibitor, fluorescence): 4100 nM
Cc1ccc(C(=O)Nc2ccc(Oc3cc4cnn(C)c4cc3-c3cn[nH]c3)c(F)c2)c(=O)n1-c1ccc(F)cc1  IC50 (Macrophage colony-stimulating factor 1 receptor (CSF1R, Homo sapiens, UniProt P07333); phosphorylation in cells, inhibitor, western blot): 300 nM
Cc1ccc(S(=O)(=O)Oc2ccccc2NC(=O)c2ccc3ncccc3c2)cc1  IC50 (P2RX7; calcium signal, antagonist): 1490 nM
O=C(O)[C@H](Cc1ccccc1)NC(=O)C1(c2ccc(F)cc2)CCN(S(=O)(=O)c2ccccc2)CC1  IC50 (gag-pol integrase; enzyme activity, inhibitor, TR-FRET): 91300 nM
Oc1c2ccccc2c2c3c(cccc13)N=N2  IC50 (JAK3; enzyme activity, inhibitor): 344 nM
Cc1cc(Oc2ccc(NC(=O)c3cc(-c4cccs4)no3)cc2F)c2nncn2n1  IC50 (MET; enzyme activity, inhibitor, mobility shift): 540 nM
CCCCCCN(CC(=O)O)CC(=O)N[C@@H](Cc1c[nH]cn1)C(=O)OC  IC50 (IDE; enzyme activity, inhibitor, fluorescence): 400 nM
O=C(O)C1=CC(=C(c2ccc(O)c(C(=O)O)c2)c2ccc(O)c(C(=O)O)c2)C=CC1=O  IC50 (Lysosomal acid lipase/cholesteryl ester hydrolase (LIPA, Homo sapiens, UniProt P38571); enzyme activity, inhibitor): 1340 nM
COC(=O)[C@H](Cc1c[nH]cn1)NC(=O)CN(CCCc1ccccc1)CC(=O)O  IC50 (IDE; enzyme activity, inhibitor, fluorescence): 1000 nM
COc1ccc2c(Oc3ccc4c(C(=O)Nc5ccccc5N)cccc4c3)ccnc2c1  IC50 (MET; enzyme activity, inhibitor): > 500 nM
